Screening results: PubChem, several laboratories
UBC9 SUMO inh – inhibitors of in vitro SUMOylation cascade, primary screen, biochemical, HTRF, uHTS. hit rate 0.36% among 290,000. inhibition, % at 35 µM. AID 2006, 2009. HTRF SUMOylation assay, SAE1/SAE2 + UBC9; in the data active means inhibition above about 50%, passing the limit was not always enough
Target sequence (P63279 whole entry, looked up): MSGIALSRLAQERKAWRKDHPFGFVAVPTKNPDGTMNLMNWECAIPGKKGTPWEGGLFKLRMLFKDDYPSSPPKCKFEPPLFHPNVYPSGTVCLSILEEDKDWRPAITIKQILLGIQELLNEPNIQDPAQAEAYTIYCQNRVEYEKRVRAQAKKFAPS
FID counter – compounds displacing fluorescent DNA intercalator, primary screen, artefact control for HCV NS3 helicase inhibitor project, biochemical, FID fluorescence; DNA fluorescent intercalator displacement; inhibition, % at 7.9 µM; hit rate 0.17% among 290,000; AID 1845, 2009; in the data active means inhibition above about 37%;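 further: 0% = vehicle and 100% = reference compound; higher means more ethidium bromide displaced from hairpin DNA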
NS3 helicase inh – inhibitors of HCV NS3 helicase, primary screen, biochemical, Cy5 molecular beacon fluorescence. AID 1800, 2009. inhibition, % at 10.9 µM. NS3 helicase DNA unwinding. hit rate 0.56% among 290,000. Hepatitis C virus NS3 helicase;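 active means inhibition above the mean of all tested compounds plus 3 SD, set per campaign, cut at about 35% in these data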;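 further: 0% = DMSO wells and 100% = thioflavine S control wells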
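System: NS3 helicase fragment of HCV / Schedule: 1 h at 25 °C / Control set: DMSO alone as 0% and 110 µM thioflavine S as 100% / Reagent: Cy5/quencher beacon DNA duplex and ATP to start / Technique: Cy5 fluorescence / Replication: singlicate / Evaluation: % inhibition of end-to-start signal ratio versus controls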
IMP-1 inh-1 – IMP-1 metallo-beta-lactamase inhibitors, primary screen, biochemical, epi-absorbance readout, Pseudomonas aeruginosa enzyme | metallo-beta-lactamase IMP-1 (Pseudomonas aeruginosa) | purified IMP-1, nitrocefin hydrolysis, epi-absorbance fluorescence | inhibition, % at 5.6 µM | hit rate 0.45% among 290,000 | AID 1556, 2009;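 active means inhibition above the mean plus 3 SD of all compounds in the same screening run, cut at about 4.5% in these data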;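 further: 0% = IMP-1 with DMSO and 100% = DMSO wells lacking enzyme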
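System: purified IMP-1 / Input: IMP-1 dispensed at 0.2 nM / Medium: 50 mM HEPES pH 7.1, 50 µM ZnSO4, 0.05% Brij 35 / Timing: 15 min enzyme–compound preincubation, then 25 min nitrocefin reaction, 25 °C / Technique: plate fluorescence quenching by hydrolysis product, ex 480/em 530 nm / Repeats: singlicate testing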
VIM-2 inhibitor – VIM-2 metallo-beta-lactamase inhibitors, primary screen, biochemical, epi-absorbance readout, Pseudomonas aeruginosa enzyme; inhibition, % at 5.6 µM; hit rate 0.89% among 290,000; purified VIM-2, nitrocefin hydrolysis, epi-absorbance fluorescence;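 active means inhibition above the mean of all tested compounds plus 3 SD, cutoff set per screening run, cut at about 7.5% in these data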;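 further: red hydrolysis product quenches plate fluorescence so inhibitors raise well fluorescence; 0% = enzyme with DMSO and 100% = DMSO without enzyme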
IMP-1 inh-2 – IMP-1 metallo-beta-lactamase inhibitors, confirmation, selectivity assay for selective VIM-2 inhibitor project, biochemical, epi-absorbance readout, triplicate | shares compounds with VIM-2 inhibitor | purified IMP-1, nitrocefin hydrolysis, epi-absorbance fluorescence | inhibition, % at 5.6 µM | 1,300 tested, under 10 active | AID 1856, 2009; call rule not given here;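 further: 0% = enzyme with vehicle and 100% = vehicle without enzyme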
VIM-2 FRET ctr – VIM-2 inhibitors in FRET format, confirmation, artefact control for selective VIM-2 inhibitor project, biochemical, epi-absorbance artifact exclusion. shares compounds with VIM-2 inhibitor. purified VIM-2, CCF2 FRET substrate hydrolysis. inhibition, % at 5.6 µM. hit rate 23% among 1,300;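 active means inhibition above the mean of all tested compounds plus 3 SD, cut at about 19% in these data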;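 further: 0% = VIM-2 plus DMSO and 100% = no enzyme wells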
TEM-1 counter – TEM-1 serine beta-lactamase inhibitors, counter-screen for VIM-2 inhibitor project, biochemical, epi-absorbance, HTS; shares compounds with VIM-2 inhibitor; Purified TEM-1, nitrocefin hydrolysis, epi-absorbance fluorescence; inhibition, % at 5.6 µM; hit rate 3% among 1,300; AID 1866, 2009;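 active means inhibition above that campaign's mean inhibition plus 3 SD, cut at about 0.46% in these data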;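 further: 0% = TEM-1 with DMSO and 100% = TEM-1 with 100 µM potassium clavulanate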
Target sequence (P62593 whole entry, looked up): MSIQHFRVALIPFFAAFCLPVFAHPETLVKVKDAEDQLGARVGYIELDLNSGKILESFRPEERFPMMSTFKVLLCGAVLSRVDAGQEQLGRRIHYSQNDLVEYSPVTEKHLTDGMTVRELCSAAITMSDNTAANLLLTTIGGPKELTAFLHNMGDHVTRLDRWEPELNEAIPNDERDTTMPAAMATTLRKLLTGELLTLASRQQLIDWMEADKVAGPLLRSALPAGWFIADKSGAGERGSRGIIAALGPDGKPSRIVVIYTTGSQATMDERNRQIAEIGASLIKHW
VIM-2 inh conf – VIM-2 metallo-beta-lactamase inhibitors, confirmation, biochemical, epi-absorbance, hits shared with IMP-1 screen | shares compounds with VIM-2 inhibitor | purified VIM-2, nitrocefin hydrolysis | inhibition, % at 5.6 µM | hit rate 96% among 1,300;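 active means inhibition of the VIM-2 beta-lactamase enzyme above about 11% from the earlier first-round screen, limit read from the data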;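 further: 0% = VIM-2 with DMSO and 100% = buffer wells without enzyme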
Active calls of the source: *; . = no result shown. Compounds with a hit are over-represented: about 2.1% of the library has one in this group of screens.

SMILES | UBC9 SUMO inh | FID counter | NS3 helicase inh | IMP-1 inh-1 | VIM-2 inhibitor | IMP-1 inh-2 | VIM-2 FRET ctr | TEM-1 counter | VIM-2 inh conf
COc1cc(CCNc2ccc3nnc(-c4ccccc4)n3n2)cc(OC)c1OC | -1 | -43 | 2 | -2 | 19* | -2 | 0 | -1 | 22*
CCn1nc(C)cc1C(=O)NC1CCCc2c1cnn2-c1cc(F)cc(F)c1 (stereo not given) | 3 | -50 | 0 | -3 | -3 | . | . | . | .
CC(=O)c1cccc(Nc2nc3ccccc3n3cnnc23)c1 | 27 | -25 | -19 | -3 | 14* | -2 | -4 | -3 | 25*
Cc1c(C)c2ccc(OCC(=O)NCCCn3ccnc3)c(C)c2oc1=O | 26 | 12 | 30 | 1 | 42* | -4 | -4 | -12 | 49*
Cc1ccc(-c2ccc(/C=N\n3cnnc3)o2)c(Br)c1 | 7 | -22 | 1 | -3 | 13* | -3 | 6 | -6 | 24*
O=C(c1ccccn1)N1CCCC(N2CCN(c3cccc(C(F)(F)F)c3)CC2)C1 (stereo not given) | 0 | -40 | 0 | 0 | -3 | . | . | . | .
O=C(COc1ccccc1)NCc1nnc2c3ccccc3c(-c3ccccc3)nn12 | 5 | -32 | -11 | 2 | 18* | 2 | 6 | 1.0* | 39*
O=[N+]([O-])c1cc(-c2ccc(/C=N/n3cnnc3)o2)ccc1Cl | 6 | 1 | 2 | 0 | 44* | -3 | 5 | -5 | 58*
COc1ccc2c(C)cc3n[nH]c(=S)n3c2c1 | 11 | -7 | 11 | -2 | 13* | -3 | 21* | -7 | 19*
Cc1nc(-c2ccccn2)nc(SCC(=O)c2ccc(F)cc2)c1Cl | 3 | -22 | -3 | -6 | 50* | -5 | -24 | -6 | 67*
Cn1c(=O)c2c(nc(SCC(=O)N(C3CCCCC3)C3CCCCC3)n2C)n(C)c1=O | . | 1 | 3 | -2 | -4 | . | . | . | .
COc1ccc(C(=O)CSc2nc(-c3ccccn3)nc(C)c2Cl)cc1 | 16 | -16 | 9 | -4 | 29* | -5 | -26 | -6 | 61*
CN1CCN(c2ccc(NC(=O)COc3ccccc3Cl)cc2)CC1 | 21 | 10 | -8 | -3 | 20* | -3 | -1 | -6 | 40*
O=C(CSc1nccc(=O)[nH]1)NCc1ccco1 | 19 | 0 | 1 | -1 | 1 | . | . | . | .
Cc1cc(C)nc(NC(=O)c2ccc(Cl)cc2Cl)n1 | 3 | 6 | 0 | -3 | -3 | . | . | . | .
C=CCn1c(=N)c(C(=O)NCCCOC)cc2c(=O)n3cccc(C)c3nc21 | 26 | 7 | 16 | 0 | 25* | -4 | -88 | -8 | 29*
O=c1[nH]c(=S)[nH]c2nc(-c3cccs3)cc(C(F)(F)F)c12 | 2 | -6 | 12 | -5 | 13* | -3 | 4 | -7 | 15*
COc1cccc(C2C([N+](=O)[O-])=C(N)Oc3cc(C)oc(=O)c32)c1 (stereo not given) | 14 | -6 | 2 | -2 | -3 | . | . | . | .
COc1ccc(CN2CC(C(=O)N3CC(C)CC(C)C3)CC2=O)cc1 (stereo not given) | . | -37 | 0 | -1 | -2 | . | . | . | .
CN(C)Cc1c(O)ccc2c3c(c(=O)oc12)CCCCC3 | 48 | 6 | 3 | 0 | -2 | . | . | . | .
OCCC1CN(CCCn2cccn2)CCN1C1CCCCC1 (stereo not given) | 8 | 14 | -4 | -2 | -8 | . | . | . | .
Cc1ccc(C(=O)Nc2ncn[nH]2)cc1 | 15 | -2 | 7 | -1 | -4 | . | . | . | .
Cc1ccc(-c2n[nH]c(=S)n2/N=C/c2ccc(C(=O)O)cc2)cc1 | -8 | -12 | -4 | -4 | 18* | -4 | 35* | -7 | 23*
CCCCC(Sc1nc(N)c(NC(=O)c2ccc(OCC)cc2)c(=O)[nH]1)C(=O)O (stereo not given) | 21 | -6 | -2 | -1 | 0 | . | . | . | .
CCCn1nc(NS(=O)(=O)c2cccc3nonc23)c2cc3cccc(C)c3nc21 | 1 | -16 | -22 | 2 | -1 | . | . | . | .
SMILES | UBC9 SUMO inh | FID counter | NS3 helicase inh | IMP-1 inh-1 | VIM-2 inhibitor | IMP-1 inh-2 | VIM-2 FRET ctr | TEM-1 counter | VIM-2 inh conf
COc1ccc(C(=O)CSc2nnc3ccc(-c4ccccn4)nn23)cc1 | 24 | -5 | -9 | -1 | 2 | . | . | . | .
O=C(C1=C(O)C(=O)N(CC2CCCO2)C1c1ccccc1)c1ccco1 (stereo not given) | 8 | -16 | 16 | -3 | -1 | . | . | . | .
O=C(CSc1nnc2ccc3ccccc3n12)N1CCOCC1 | 14 | -6 | 1 | -1 | 2 | . | . | . | .
Clc1ccccc1-c1nn2c(-c3ccncc3)nnc2s1 | -4 | 5 | -2 | -3 | 22* | -4 | 0 | -8 | 55*
CCC(C)c1ccc(NC(=O)COC(=O)c2nc3nccc(C)n3n2)cc1 (stereo not given) | 7 | -9 | 5 | -3 | -4 | . | . | . | .
COc1ccc(N=C2NC(=O)/C(=C/C=C/c3ccccc3)S2)cc1 | 28 | -3 | -13 | -1 | -1 | . | . | . | .
CCCc1cc(=O)oc2cc(C)cc(OCC(=O)NCCCn3ccnc3)c12 | 29 | 11 | 3 | -4 | 24* | -2 | -9 | -5 | 39*
CN1CCN(C(=O)CCCN2C(=O)/C(=C/c3ccccc3)SC2=S)CC1 | -2 | 16 | -49 | 2 | 16* | 0 | -3 | -1 | 25*
O=C(COc1ccc2c3c(c(=O)oc2c1)CCC3)NC1CCN(Cc2ccccc2)CC1 | 9 | -4 | 0 | -1 | 28* | -1 | 4 | 0.7* | 39*
Cc1c(Cl)c(-c2n[nH]c(=S)n2-c2ccc(F)cc2)nn1C | 14 | -7 | -7 | -3 | 16* | -2 | 42* | -4 | 30*
C=CCn1c(-c2ccccc2)n[nH]c1=S | 2 | -4 | 7 | -2 | 3 | . | . | . | .
O=C(O)c1csc(-n2nc(-c3ccccc3)cc2C(F)(F)F)n1 | 20 | -18 | 9 | -4 | 36* | -3 | -1 | -5 | 6
